The values below come from ChEMBL document CHEMBL1221249, “Synthesis and in vitro binding studies of piperazine-alkyl-naphthamides: impact of homology and sulphonamide/carboxamide bioisosteric replacement on the affinity for 5-HT1A, alpha2A, D4.2, D3 and D2L receptors” (Bioorg Med Chem Lett, 2010).

Assay [1] deals with T1, D(2) dopamine receptor (Homo sapiens, UniProt P14416). In words: Displacement of [3H]spiperone from human D2L receptor after 60 mins. Summed up:
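Cloned human D2L receptor membranes from transfected cells were incubated 60 min at 27 °C with [3H]-spiperone (0.2 nM). Buffer was 50 mM Tris-HCl pH 7.4 with 10 mM MgCl2 and 1 mM EDTA, and haloperidol (10 µM) defined non-specific binding. Bound radioactivity was collected on 0.3% PEI-soaked GF/C filters and measured by scintillation counting.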

Assay [2] concerns the target D(3) dopamine receptor (Rattus norvegicus, UniProt P19020). In words: Displacement of [3H]spiperone from rat dopamine D3 receptor after 60 mins.
Assay [3] addresses D(3) dopamine receptor (Rattus norvegicus) (UniProt P19020). In words: Displacement of [3H]-spiperone from rat D3 receptor after 60 mins.
Assay [4] has as its target D(4) dopamine receptor (Homo sapiens) (UniProt P21917). The assay can be described thus: Displacement of [3H]-YM-09151-2 from human D4.2 receptor after 60 mins.
For assay [5], the target named is 5-hydroxytryptamine receptor 1A (Homo sapiens) (UniProt P08908). In words: Displacement of [3H]8-OH-DPAT from human 5-HT1A receptor after 60 mins.
The target in assay [6] is T1, D(2) dopamine receptor. The assay can be described thus: Displacement of [3H]spiperone from human D2L receptor at 1 uM after 60 mins.

T1 sequence (P14416 whole entry): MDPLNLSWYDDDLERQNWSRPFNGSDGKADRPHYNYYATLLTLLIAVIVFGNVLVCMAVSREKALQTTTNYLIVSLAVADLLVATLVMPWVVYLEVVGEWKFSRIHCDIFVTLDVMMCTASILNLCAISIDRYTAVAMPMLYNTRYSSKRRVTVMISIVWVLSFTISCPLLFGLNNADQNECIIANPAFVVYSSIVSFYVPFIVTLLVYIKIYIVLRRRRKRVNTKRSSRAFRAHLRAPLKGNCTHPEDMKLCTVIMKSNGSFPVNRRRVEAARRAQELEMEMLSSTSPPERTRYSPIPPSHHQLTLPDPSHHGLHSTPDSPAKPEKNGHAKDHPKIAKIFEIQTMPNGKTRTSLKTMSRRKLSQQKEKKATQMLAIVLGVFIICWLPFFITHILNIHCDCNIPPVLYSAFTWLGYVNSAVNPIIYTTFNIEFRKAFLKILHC
Chain of D(4) dopamine receptor (Homo sapiens) (P21917 whole entry, looked up): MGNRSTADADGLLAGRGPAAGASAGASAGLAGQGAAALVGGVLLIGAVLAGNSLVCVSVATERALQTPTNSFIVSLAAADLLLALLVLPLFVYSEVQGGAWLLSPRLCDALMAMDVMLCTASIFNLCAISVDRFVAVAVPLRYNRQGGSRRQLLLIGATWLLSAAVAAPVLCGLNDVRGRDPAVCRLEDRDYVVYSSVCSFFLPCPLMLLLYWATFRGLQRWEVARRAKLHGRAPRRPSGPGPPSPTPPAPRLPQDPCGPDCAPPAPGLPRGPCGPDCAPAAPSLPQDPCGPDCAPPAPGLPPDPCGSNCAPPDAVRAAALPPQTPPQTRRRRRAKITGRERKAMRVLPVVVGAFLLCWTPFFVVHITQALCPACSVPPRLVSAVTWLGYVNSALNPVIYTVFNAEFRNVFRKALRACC
Chain of 5-hydroxytryptamine receptor 1A (Homo sapiens) (P08908 whole entry, looked up): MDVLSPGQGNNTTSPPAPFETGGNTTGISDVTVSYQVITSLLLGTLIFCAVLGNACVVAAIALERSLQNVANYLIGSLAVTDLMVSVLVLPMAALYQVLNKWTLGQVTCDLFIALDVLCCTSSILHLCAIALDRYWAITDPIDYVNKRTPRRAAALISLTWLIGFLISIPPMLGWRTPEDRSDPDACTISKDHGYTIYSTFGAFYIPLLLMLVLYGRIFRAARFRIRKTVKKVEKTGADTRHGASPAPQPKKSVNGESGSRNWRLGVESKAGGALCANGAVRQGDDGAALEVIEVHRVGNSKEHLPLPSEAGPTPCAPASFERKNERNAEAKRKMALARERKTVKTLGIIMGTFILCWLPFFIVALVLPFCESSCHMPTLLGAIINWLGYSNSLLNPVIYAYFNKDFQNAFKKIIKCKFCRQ
Chain of D(3) dopamine receptor (P19020 whole entry): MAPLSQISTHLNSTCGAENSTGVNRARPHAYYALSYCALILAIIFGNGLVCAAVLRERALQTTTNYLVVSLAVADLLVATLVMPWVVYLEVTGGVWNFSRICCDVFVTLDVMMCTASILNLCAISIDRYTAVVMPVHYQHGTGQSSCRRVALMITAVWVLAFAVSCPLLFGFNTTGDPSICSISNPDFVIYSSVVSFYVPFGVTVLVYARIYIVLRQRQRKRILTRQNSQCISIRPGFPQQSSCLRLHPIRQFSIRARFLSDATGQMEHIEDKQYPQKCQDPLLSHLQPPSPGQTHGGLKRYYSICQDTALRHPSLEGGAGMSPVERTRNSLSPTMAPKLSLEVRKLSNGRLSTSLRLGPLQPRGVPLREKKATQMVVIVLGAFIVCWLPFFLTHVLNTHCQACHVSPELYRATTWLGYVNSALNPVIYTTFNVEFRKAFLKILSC

With `COc1ccccc1N1CCN(CCNC(=O)c2ccc3ccccc3c2)CC1`, the Ki stood at 0.89 µM in assay [1], 0.113 µM in assay [2] and 0.066 µM in assay [3].
The matching figures for `COc1ccccc1N1CCN(CCCCCNS(=O)(=O)c2ccc3ccccc3c2)CC1`: 0.438 µM, 0.084 µM and 0.0125 µM.
With `COc1ccccc1N1CCN(CCCCCCNC(=O)c2ccc3ccccc3c2)CC1`, the figures for the Ki in assay [1], in assay [2] and in assay [3] were 0.121 µM, 0.096 µM and 0.00056 µM, respectively.
As to `COc1ccccc1N1CCN(CCCCCNC(=O)c2ccc3ccccc3c2)CC1`, the Ki came out at 0.254 µM in assay [1]; 0.00936 µM in assay [2]; 0.054 µM in assay [4]; 0.0111 µM in assay [5]; 0.013 µM in assay [3].
Regarding `COc1ccccc1N1CCN(CCCNS(=O)(=O)c2ccc3ccccc3c2)CC1`, the Ki in assay [1] came to 0.132 µM; in assay [2], 0.101 µM; in assay [4], 0.112 µM; in assay [5], 0.00464 µM; in assay [3] it was 0.0585 µM.
For `COc1ccccc1N1CCN(CCCCCCNS(=O)(=O)c2ccc3ccccc3c2)CC1` the same measures were 0.099 µM, at most 0.045 µM, 0.00962 µM, 0.00287 µM and 0.00197 µM.
As for `COc1ccccc1N1CCN(CCCCNS(=O)(=O)c2ccc3ccccc3c2)CC1`, the Ki in assay [1] came to 0.0465 µM; in assay [2] it was 0.079 µM; in assay [4], 0.062 µM; in assay [5] it was 0.0041 µM; in assay [3] it was 0.0275 µM.
For the molecule `COc1ccccc1N1CCN(CCCNC(=O)c2ccc3ccccc3c2)CC1`, the inhibitory constant (Ki) in assay [2] came out at 0.071 µM; in assay [4], 0.0178 µM; in assay [5], 0.00459 µM; in assay [3] it was 0.175 µM. This molecule yielded an inhibition in assay [6] of 46%.
For `COc1ccccc1N1CCN(CCNS(=O)(=O)c2ccc3ccccc3c2)CC1` the same measures were 0.348 µM, 0.0244 µM, 0.00519 µM, 0.056 µM and 44%.
Molecule `COc1ccccc1N1CCN(CCCCNC(=O)c2ccc3ccccc3c2)CC1` showed an inhibition in assay [6] of 30%.
